Assay results pooled from the literature.
Lines come from different studies, so protocols differ.
Target: Phosphatidylinositol 4-phosphate 3-kinase C2 domain-containing subunit beta (PIK3C2B, Homo sapiens, UniProt O00750)

Structure (SMILES)	test	conditions	remaining binding [%]
CC1CCCN1c1nccc(-c2cnn3ncccc23)n1 (stereo not drawn)	binding	1 µM	100
COc1cnc(Nc2cccc(S(N)(=O)=O)c2)nc1N1CCN(c2ccccc2)C(=O)C1	binding, competition with immobilised ligand	1 µM	97
CN(c1nccc(-c2cnn3ncccc23)n1)C1CC1	binding	1 µM	100
C[C@H](c1ccnc(Nc2nc3ccc(-c4cc(N(C)C)ncn4)cc3[nH]2)c1)N1CCN(C(=O)CC(F)(F)F)CC1	cell-free assay, competition with immobilised ligand	0.1 µM	97
Cc1cnc(Nc2ccc(C(=O)N3CCC(N4CCCC4)CC3)cc2)nc1-c1cc2ccccc2s1	binding, competition with immobilised ligand	1 µM	99
F[C@@H]1CCN(c2nccc(-c3cnn4ncccc34)n2)C1	binding	1 µM	85
O=C(Nc1cnc(Oc2ccc(F)cc2)nc1)N1CCc2ncccc2[C@@H]1c1ccc(F)cc1	cell-free assay, competition with immobilised ligand	1 µM	95
COc1ccnn2ncc(-c3ccnc(N(C)C)n3)c12	binding	1 µM	100
CCN1CCN(Cc2ccc(C(=O)Nc3ccc(C)c(Oc4ccc5c(c4)CC(=O)N5)c3)cc2C(F)(F)F)CC1	binding, competition with immobilised ligand	1 µM	66
C[C@@H](c1cccc(C#N)c1)n1cc(Cl)cc(C(N)=O)c1=N	cell-free assay, competition with immobilised ligand	1 µM	96
N[C@@H]1CCN(c2nccc(-c3cnn4ncccc34)n2)C1	binding	1 µM	100
CCS(=O)(=O)c1cc2cc(C[C@@](O)(CC(C)(C)c3ccc(F)cc3C(N)=O)C(F)(F)F)[nH]c2cn1	cell-free assay, competition with immobilised ligand	1 µM	86
O=C(c1ccc(Nc2ncc(Cl)c(-c3cc4ccccc4s3)n2)cc1)N1CCC(N2CCCC2)CC1	binding, competition with immobilised ligand	1 µM	100
O=C(Nc1cccnn1)N1CCC(=Cc2cccc(Oc3ccc(C(F)(F)F)cn3)c2)CC1	cell-free assay, competition with immobilised ligand	1 µM	91
N#Cc1ccccc1CSc1nnc2c(n1)[nH]c1ccccc12	binding, competition with immobilised ligand	10 µM	95
c1cnn2ncc(-c3ccnc(N4CCC45COC5)n3)c2c1	binding	1 µM	82
O=C(NCCCN1CCOCC1)c1ccc(Nc2nccc(-c3cc4ccccc4s3)n2)cc1	binding, competition with immobilised ligand	1 µM	92
COc1ccc2c(O[C@@H]3C[C@H]4C(=O)N[C@]5(C(=O)O)CC5/C=C\CCCCC[C@H](NC(=O)OC5CCCC5)C(=O)N4C3)cc(-c3csc(NC(=O)C(C)C)n3)nc2c1C (stereo partly drawn)	cell-free assay, competition with immobilised ligand	1 µM	82
C[C@H]1CCN(c2nccc(-c3cnn4ncccc34)n2)C1	binding	1 µM	91
FC(F)(F)Oc1cccc(-c2cnc3ccc(-c4ccncc4)nn23)c1	cell-free assay, competition with immobilised ligand	5 µM	54
O=C(Nc1c[nH]nc1C(=O)NC1CCNCC1)c1cc(F)cc(F)c1	binding, competition with immobilised ligand	1 µM	100
C[C@@H](c1ccc(-n2cnc3c(N)ncnc32)cc1)N1CCc2nn(C)c(Cc3ccccc3)c2C1=O	binding, competition with immobilised ligand	0.1 µM	87
CN(c1ccnc(CNc2nc(Nc3ccc4c(c3)CC(=O)N4)ncc2C(F)(F)F)n1)S(C)(=O)=O	cell-free assay, competition with immobilised ligand	1 µM	79
Cc1nc(NC(=O)N2CCC[C@H]2C(N)=O)sc1-c1ccnc(C(C)(C)C(F)(F)F)c1	binding, competition with immobilised ligand	10 µM	4
